# Data taken from ChEMBL document CHEMBL2375244 (J Med Chem, 2013).
# How the values were obtained:
# [1] = biological target: T1, CDK2/Cyclin A2 (Homo sapiens, UniProt P24941); assay: Inhibition of human CDK2/Cyclin A2 using PKTPKKAKKL as substrate by PK/LDH spectrophotometric analysis; format: protein-complex assay
# [2] = Cytotoxicity against mouse GC-1 cells after 72 hrs by MTT assay; format: functional, cell-based; details: GC-1, 72 h
# Outline: (§1)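 Cells kept in RPMI or DMEM with 10% FBS at 37 °C, 5% CO₂ and allowed to attach overnight; 72 h with increasing inhibitor concentrations; then 1 mg/mL MTT for 3 h, DMSO solubilisation, OD read at 540 nm. Testis lines had culture conditions adapted to them. Dose-response in triplicate, 9 concentrations between 0.02 and 100 μM, averaged.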
# [3] = Cytotoxicity against mouse TM4 cells after 72 hrs by MTT assay; format: functional, cell-based; details: TM4, 72 h; outline: as §1
# [4] = Cytotoxicity against mouse GC-2 cells after 72 hrs by MTT assay; format: functional, cell-based; details: GC-2, 72 h; outline: as §1
# [5] = biological target: T1, CDK2/Cyclin A2; assay: Inhibition of human CDK2/Cyclin A2 using PKTPKKAKKL as substrate by fluorescence assay; format: protein-complex assay
# [6] = system: MDA-MB-468; assay: Cytotoxicity against human MDA-MB-468 cells after 72 hrs by MTT assay; format: functional, cell-based; details: MDA-MB-468, 72 h; outline: as §1
# [7] = system: U-266; assay: Cytotoxicity against human U266 cells after 72 hrs by resazurin/resorufin-based fluorescence assay; format: functional, cell-based; details: U-266, 72 h
# [8] = Cytotoxicity against human MDA-MB-436 cells after 72 hrs by resazurin/resorufin-based fluorescence assay; format: functional, cell-based; details: MDA-MB-436, 72 h
# [9] = Cytotoxicity against human RPMI18226 cells after 72 hrs by resazurin/resorufin-based fluorescence assay; format: functional, cell-based; details: RPMI18226, 72 h
# [10] = system: SK-BR-3; assay: Cytotoxicity against human SK-BR-3 cells after 72 hrs by resazurin/resorufin-based fluorescence assay; format: functional, cell-based; details: SK-BR-3, 72 h
# Outline: (§2)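 CellTiter-Blue viability: 1200 cells per well seeded, incubated overnight at 37 °C, 5% CO₂; drugs serially diluted 2:3 in medium, four replicate wells per concentration plus four diluent-only control wells; 72 h exposure; resazurin reduction to resorufin read by fluorescence (579 nm ex/584 nm em). IC50 is the average of three data sets, each using nine concentrations between 0.004 μM and 12.5 μM.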
# [11] = system: BT-549; assay: Cytotoxicity against human BT549 cells after 72 hrs by resazurin/resorufin-based fluorescence assay; format: functional, cell-based; details: BT-549, 72 h; outline: as §2
# [12] = system: A673; assay: Cytotoxicity against human A673 cells after 72 hrs by resazurin/resorufin-based fluorescence assay; format: functional, cell-based; details: A673, 72 h
# [13] = system: SK-ES1; assay: Cytotoxicity against human SK-ES-1 cells after 72 hrs by resazurin/resorufin-based fluorescence assay; format: functional, cell-based; details: SK-ES1, 72 h
# [14] = Cytotoxicity against human NCI-H929 cells after 72 hrs by resazurin/resorufin-based fluorescence assay; format: functional, cell-based; details: NCI-H929, 72 h
# [15] = system: T47D; assay: Cytotoxicity against human T47D cells after 72 hrs by resazurin/resorufin-based fluorescence assay; format: functional, cell-based
# [16] = system: HOS-TE85; assay: Cytotoxicity against human MNNG-HOS cells after 72 hrs by resazurin/resorufin-based fluorescence assay; format: functional, cell-based; details: HOS-TE85, 72 h
# [17] = system: SW872; assay: Cytotoxicity against human SW872 cells after 72 hrs by resazurin/resorufin-based fluorescence assay; format: functional, cell-based; details: SW872, 72 h
# [18] = system: SK-UT-1; assay: Cytotoxicity against human SK-UT-1 cells after 72 hrs by resazurin/resorufin-based fluorescence assay; format: functional, cell-based; details: SK-UT-1, 72 h
# [19] = system: MDA-MB-231; assay: Cytotoxicity against human MDA-MB-231 cells after 72 hrs by resazurin/resorufin-based fluorescence assay; format: functional, cell-based; details: MDA-MB-231, 72 h
# [20] = system: MCF7; assay: Cytotoxicity against human MCF7 cells after 72 hrs by resazurin/resorufin-based fluorescence assay; format: functional, cell-based; details: MCF7, 72 h
smiles,measurement,setting,value
Nc1nc(NC2CCNCC2)sc1C(=O)c1cccnc1,IC50,[1],43 µM
CNc1nc(N)c(C(=O)c2ccccc2)s1,IC50,[1],95 µM
Nc1nc(Nc2ccc(S(N)(=O)=O)cc2)sc1C(=O)c1ccccc1,IC50,[2],17 µM
same,IC50,[3],9.1 µM
same,IC50,[4],6.1 µM
same,IC50,[5],0.13 µM
Nc1nc(Nc2ccc(S(N)(=O)=O)cc2)sc1C(=O)c1ccc([N+](=O)[O-])cc1,IC50,[1],7.4 µM
CCNc1nc(N)c(C(=O)c2ccccc2)s1,IC50,[1],17 µM
Nc1ccc(C(=O)c2sc(Nc3ccc(S(N)(=O)=O)cc3)nc2N)cc1,IC50,[1],8.8 µM
CCCNc1nc(N)c(C(=O)c2ccccc2)s1,IC50,[1],8.9 µM
NC(=O)c1ccc(Nc2nc(N)c(C(=O)c3cccnc3)s2)cc1,IC50,[5],0.2 µM
Nc1nc(NC2CCCCC2)sc1C(=O)c1cccnc1,IC50,[6],3.1 µM
same,IC50,[5],0.38 µM
Nc1nc(Nc2ccc(C(=O)O)cc2)sc1C(=O)c1cccnc1,IC50,[1],4 µM
C=C(C)CNc1nc(N)c(C(=O)c2ccccc2)s1,IC50,[1],15 µM
Nc1nc(Nc2cccc(S(N)(=O)=O)c2)sc1C(=O)c1cccnc1,IC50,[1],7.8 µM
CCOC(=O)c1sc(Nc2ccccc2)nc1N,IC50,[1],> 100 µM
C=CCNc1nc(N)c(C(C)=O)s1,IC50,[1],> 100 µM
C=CCNc1nc(N)c(C(=O)c2cccc([N+](=O)[O-])c2)s1,IC50,[1],2.9 µM
Nc1nc(Nc2ccc(S(N)(=O)=O)cc2)sc1C(=O)c1ccc(S(N)(=O)=O)cc1,IC50,[7],7.2 µM
same,IC50,[8],> 10 µM
same,IC50,[9],> 10 µM
same,IC50,[10],> 10 µM
same,IC50,[11],> 10 µM
same,IC50,[12],> 10 µM
same,IC50,[13],> 10 µM
same,IC50,[14],> 10 µM
same,IC50,[15],8.7 µM
same,IC50,[5],0.07 µM
same,IC50,[16],> 10 µM
same,IC50,[17],> 10 µM
same,IC50,[18],> 10 µM
same,IC50,[19],> 10 µM
same,IC50,[20],> 10 µM
C=CCNc1nc(N)c(C(=O)c2ccc(C)cc2)s1,IC50,[1],37 µM
Nc1nc(Nc2ccc(S(N)(=O)=O)cc2)sc1C(=O)C1CCCCC1,IC50,[1],3.5 µM
CC(C)(C)OC(=O)N1CCC(Nc2nc(N)c(C(=O)c3cccnc3)s2)CC1,IC50,[1],3.5 µM
Nc1nc(Nc2ccc(S(N)(=O)=O)cc2)sc1C(=O)c1cccc(O)c1,IC50,[1],1.5 µM
NC(=O)c1sc(Nc2ccc(S(N)(=O)=O)cc2)nc1N,IC50,[1],4.8 µM
Nc1nc(Nc2ccc(S(N)(=O)=O)cc2)sc1C(=O)c1cc(C(F)(F)F)cc(C(F)(F)F)c1,IC50,[1],25 µM
Nc1nc(Nc2ccc(S(N)(=O)=O)cc2)sc1C(=O)c1cccc(C(F)(F)F)c1,IC50,[5],0.57 µM
Nc1nc(Nc2ccccc2)sc1C(=O)c1ccccc1,IC50,[2],11 µM
same,IC50,[3],12 µM
same,IC50,[4],11 µM
same,IC50,[5],0.93 µM
Nc1nc(Nc2ccccc2)sc1C(=O)c1cccc(F)c1,IC50,[1],1.6 µM
same,IC50,[2],3.6 µM
same,IC50,[3],5.1 µM
same,IC50,[4],4.1 µM
COc1cccc(C(=O)c2sc(Nc3ccc(S(N)(=O)=O)cc3)nc2N)c1,IC50,[5],0.1 µM
C=CCNc1nc(N)c(C(=O)c2ccc(Cl)s2)s1,IC50,[1],12 µM
COc1cccc(C(=O)c2sc(Nc3ccccc3)nc2N)c1,IC50,[1],3.1 µM
C=CCNc1nc(N)c(C(=O)c2ccc(Cl)cc2)s1,IC50,[1],> 100 µM
C=CCNc1nc(N)c(C(=O)c2ccc(OC)cc2)s1,IC50,[1],35 µM
NC(=O)c1sc(Nc2ccccc2)nc1N,IC50,[1],> 100 µM
same,IC50,[2],> 60 µM
same,IC50,[3],> 60 µM
same,IC50,[4],> 60 µM
